IDH1 R132H inh: inhibitors of human IDH1 R132H | actives 0.18% (n = 70,000) | IDH1 R132H reductase, diaphorase/resazurin fluorescence, 60 min | inhibition, % at 10 µM | O75874; in the data active means inhibition above about 34%; inconclusive means no clear call, values can overlap the other calls; inactive means below about 11%;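 further: 0% = DMSO and 100% = no enzyme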
GASC1 inh: blocks human GASC-1 (KDM4C) demethylase activity. Q9H3R0. GST-KDM4C 2-372, H3K9me3 peptide, LANCE TR-FRET. inhibition, % at 12.5 µM. actives 0.15% (n = 96,000). AID 720574;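 active means mean replicate inhibition above about 25%, with at least 55% of replicates also reaching it, limit read from the data, passing the limit was not always enough; inconclusive means only one of those two conditions met; inactive means neither condition met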
Target sequence (Q9H3R0 2-372 limits assumed): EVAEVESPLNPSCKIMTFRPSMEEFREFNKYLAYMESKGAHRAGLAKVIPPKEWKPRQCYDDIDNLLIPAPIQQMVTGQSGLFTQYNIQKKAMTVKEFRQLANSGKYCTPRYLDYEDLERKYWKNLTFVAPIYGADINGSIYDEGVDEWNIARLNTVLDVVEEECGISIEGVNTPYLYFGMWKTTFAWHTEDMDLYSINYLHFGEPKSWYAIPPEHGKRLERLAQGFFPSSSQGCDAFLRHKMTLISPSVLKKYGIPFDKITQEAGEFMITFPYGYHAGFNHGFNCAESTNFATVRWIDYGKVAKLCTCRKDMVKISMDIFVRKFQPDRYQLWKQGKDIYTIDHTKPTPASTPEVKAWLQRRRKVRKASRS
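Assay system: GST-GASC-1 enzyme fragment 2-372 | Amount: 10 nM enzyme | Medium: HEPES buffer, pH 7.5, plus ascorbate | Reagent: H3K9me3 peptide substrate, Fe(II), 2-oxoglutarate | Doses: Single-point compound screen | Incubation: 30 min demethylation and 1 h detection at room temperature | Measured by: LANCE TR-FRET, excitation 340 nm, emissions 618 and 671 nm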
T cruzi growth-1: inhibitors of T. cruzi proliferation; actives 5.9% (n = 77,000); AID 624255; inhibition, % at 8.34 µM; T. cruzi beta-gal in NIH3T3, GalScreen luminescence, 90 h;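 active means mean inhibition above about 93%, with at least 55% of replicates each passing it, limit read from the data, passing the limit was not always enough; inconclusive means only one of those two conditions holds; inactive means neither condition holds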
T cruzi growth-2: inhibitors of T. cruzi proliferation. T. cruzi beta-gal in NIH3T3, GalScreen luminescence, 90 h. actives 72% (n = 5,600). shares compounds with T cruzi growth-1. inhibition, % at 8.35 µM. AID 651739;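 active means mean replicate inhibition above about 95% and at least 55% of replicates individually reaching it, limit read from the data; inconclusive means only one of the two criteria is met; inactive means neither criterion is met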
T cruzi growth-3: blocks T. cruzi growth in NIH3T3 host cells. actives 21% (n = 5,600). shares compounds with T cruzi growth-1. inhibition, % at 2.09 µM. T. cruzi beta-gal in NIH3T3, GalScreen luminescence, 90 h;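 active means mean inhibition above about 95%, with at least 55% of replicates also reaching it, limit read from the data; inconclusive means meets just one of the two conditions; inactive means meets neither condition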;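 further: plate controls were neutral control median for no effect and positive control median for full effect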
3T3 cytotox: kills mouse NIH/3T3 fibroblasts. shares compounds with T cruzi growth-1. NIH/3T3 viability, CellTiter-Glo ATP luminescence, 90 h. cytotoxicity (signal decrease), % at 8.35 µM. actives 14% (n = 5,600). AID 651742;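 active means mean signal decrease across replicates above about 35% based on untreated-well scatter, with enough replicates individually passing, limit read from the data; inconclusive means no rule stated though some were filed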;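 further: 0% = median of neutral control wells and 100% = median of positive control wells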
3T3 cytotox 2: cytotoxicity in mouse NIH/3T3 fibroblasts. inhibition, % at 24.9 µM. actives 56% (n = 5,600). NIH/3T3 viability, CellTiter-Glo ATP luminescence, 90 h. AID 651744. shares compounds with T cruzi growth-1;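 active means mean loss of cell viability signal at or above a set limit, and enough replicates individually reaching it; inconclusive means meets only the mean limit or only the replicate share; inactive means meets neither condition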;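 further: 0% = median of neutral control wells and 100% = median of positive control wells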
The depositor's hits bear a star; ? = inconclusive; . = no result shown. The entries come from a sample that favours hits as a whole.

SMILES | IDH1 R132H inh | GASC1 inh | T cruzi growth-1 | T cruzi growth-2 | T cruzi growth-3 | 3T3 cytotox | 3T3 cytotox 2
O=C1C(=O)N(Cc2ccco2)C(c2cccnc2)C1C(=O)c1cc2ccccc2o1 (stereo not given) | 2 | . | . | . | . | . | .
Cc1cc(C)c(S(=O)(=O)N(CC(=O)Nc2ccccc2C(F)(F)F)C2CCCCC2)c(C)c1 | 0 | . | . | . | . | . | .
Cc1ccccc1C(=O)Nc1cccc(NC(=O)COc2ccccc2Cl)c1 | 0 | . | . | . | . | . | .
C[C@@H]1CN([C@H](C)CO)C(=O)Cc2cc(N(C)C)ccc2O[C@H]1CN(C)Cc1ccc2c(c1)OCO2 | -1 | 3 | 42 | . | . | . | .
C[C@@H]1CCCCO[C@H](CN(C)CC2CCCCC2)[C@H](C)CN([C@H](C)CO)C(=O)c2cc(NC(=O)Nc3ccc(C(F)(F)F)cc3)ccc2O1 | -2 | . | ? | 2 | -1 | -4 | -2
O=C(COc1cccc2ccccc12)Nc1cc([N+](=O)[O-])ccc1O | -1 | . | . | . | . | . | .
CCCNC(=O)N1CC[C@@H]2[C@@H](CO)N(C)c3ccc(-c4ccc(F)cc4)cc3[C@@H]21 | . | 1 | 64 | . | . | . | .
C[C@H]1CN([C@@H](C)CO)C(=O)Cc2cc(NC(=O)Cc3ccccc3)ccc2O[C@@H]1CN(C)Cc1ccc(C(F)(F)F)cc1 | 0 | 13 | 120* | 112* | 92 | -5 | 98*
Cc1noc(C)c1S(=O)(=O)N(C)C[C@@H]1OCCCC[C@@H](C)Oc2ccc(NS(=O)(=O)c3ccc(Cl)cc3)cc2C(=O)N([C@H](C)CO)C[C@H]1C | 1 | -3 | 103* | 105* | 71 | 19 | 1
O=C(CSc1nc(-c2ccccc2)cc(C(F)(F)F)n1)N1CCCc2ccccc21 | -1 | . | . | . | . | . | .
C[C@H](CO)N1C[C@H](C)[C@H](CN(C)Cc2cccnc2)Oc2cc(C#CCN(C)C)ccc2S1(=O)=O | 0 | 2 | 91* | 95* | 77 | 24 | ?
C[C@H]1CN([C@@H](C)CO)S(=O)(=O)c2ccc(C3=CCCC3)cc2O[C@@H]1CN(C)Cc1ccccc1F | 0 | 0 | 93 | . | . | . | .
O=C(Nc1ccc(F)cc1)N1CCCCN2[C@H](CO)[C@@H](c3ccc(-c4cccc(F)c4)cc3)[C@H]2C1 | . | -1 | 91 | . | . | . | .
O=C(CN1CCOCC1)N1CCCCN2[C@H](C1)[C@@H](c1ccc(C#Cc3ccccc3F)cc1)[C@@H]2CO | . | -1 | 84 | . | . | . | .
COc1cccc(-c2ccc3c(c2)[C@H]2[C@H](CCN2C(=O)c2cnccn2)[C@H](CO)N3)c1 | . | 5 | 74 | . | . | . | .
COc1ccc(S(=O)(=O)N(C)C[C@@H]2Oc3c(NC(=O)Nc4cccc5ccccc45)cccc3C(=O)N([C@H](C)CO)C[C@@H]2C)cc1 | -1 | 11 | 126* | ? | 65 | 33 | 30*
C[C@H](CO)N1C[C@H](C)[C@H](CN(C)Cc2ccccc2)OCCCC[C@H](C)Oc2ccc(NC(=O)Nc3ccc(F)cc3)cc2C1=O | . | -2 | ? | 97* | 114* | 23 | 104*
O=C(Cn1nnc2ccccc21)OCc1ccccc1Cl | 0 | . | . | . | . | . | .
Cc1noc(C)c1S(=O)(=O)Nc1ccc2c(c1)C(=O)N([C@H](C)CO)C[C@H](C)[C@@H](CN(C)Cc1ccc(C(F)(F)F)cc1)OCCCC[C@H](C)O2 | . | -2 | 100* | 110* | 107* | 6 | 105*
CCCN1[C@H](C(=O)N(C)C)[C@@H](CO)[C@@H]2Cn3c(ccc(/C=C/c4ccccc4)c3=O)[C@@H]21 | . | 3 | 34 | . | . | . | .
N#C[C@@H]1N[C@@H](CO)[C@@H]1c1ccc(-c2ccccc2F)cc1 | . | -2 | ? | 11 | -6 | -6 | 0
O=C(NCc1ccccn1)c1cc(-c2cccnc2)nc2ccc(Br)cc12 | 0 | . | . | . | . | . | .
Cc1noc(C)c1NC(=O)Nc1ccc2c(c1)C(=O)N([C@H](C)CO)C[C@H](C)[C@@H](CN(C)C(=O)Nc1ccc(C(F)(F)F)cc1)OCCCC[C@@H](C)O2 | . | -1 | 22 | . | . | . | .
COc1cccc(CNC(=O)c2cc3c(c(-c4cccc(-c5ccc(C#N)cc5)c4)n2)[C@H](CCO)N([S@@](=O)C(C)(C)C)C3)c1 | 0 | -2 | 74 | . | . | . | .
C[C@H]1CCCCO[C@H](CN(C)Cc2ccc(Cl)c(Cl)c2)[C@@H](C)CN([C@@H](C)CO)C(=O)c2cc(NC(=O)Nc3ccc(F)cc3)ccc2O1 | . | -2 | 102* | 95* | 112* | 2 | 7
COc1ccccc1NC(=O)N1CCCCN2[C@H](C1)[C@H](c1ccc(C#CC3CC3)cc1)[C@@H]2CO | . | . | 100* | 105* | 56 | 21 | 30*
O=S(=O)(c1ccccc1)N1C[C@@H]2[C@H](c3ccccc31)[C@@H](CO)N2Cc1ccc2c(c1)OCO2 | . | -3 | 79 | . | . | . | .

High-throughput results from PubChem BioAssay.
